The values below come from article PMC12525009 (The Febs Journal, 2025).

Common to all, as to format: binding
In assay [1] the target is T1, MsrQ (Escherichia coli, UniProt P76343).
T1 sequence (P76343 1-211): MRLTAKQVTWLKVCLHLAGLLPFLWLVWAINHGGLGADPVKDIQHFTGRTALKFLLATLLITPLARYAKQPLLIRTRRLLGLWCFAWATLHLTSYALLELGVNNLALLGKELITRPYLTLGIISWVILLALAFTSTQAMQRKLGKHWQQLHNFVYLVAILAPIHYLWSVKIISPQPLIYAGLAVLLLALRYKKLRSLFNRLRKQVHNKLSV
Put plainly: quinone extraction of purified protein, HPLC-ECD-MS. The following applies: co-purified from E. coli; per holoprotein (heme content); pH 7.6, LMNG. Put shortly:
(§1)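 Ni-NTA-purified MsrQ, in 50 mM Tris/HCl pH 7.6 with 0.004% LMNG, was quantified by heme content (pyridine hemochromogen, 556 nm). Quinones were extracted from […] protein with methanol/KCl, using 80 pmol UQ10 as internal standard. Two petroleum ether extractions were pooled, dried under N2 and taken up in ethanol. Fractions equal to 5 and 20 μg protein were run on HPLC-ECD-MS (m/z 500–900). MK8 was quantified against an MK7 curve (2–100 pmol) and UQ8 against a UQ10 standard.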

Assay [2] deals with T1, MsrQ. Nature of the assay: HPLC of flavin released by heat denaturation of purified protein. The note with it: co-purified; 1 μM holoprotein (heme content).
Assay [3] addresses T1, MsrQ. Put plainly: quinone extraction of purified protein, HPLC-ECD-MS. The following applies: co-purified from E. coli; per holoprotein (heme content); pH 7.6, LMNG. The procedure, abridged: as §1
The source holds these as a separate data set.

For the molecule `COC1=C(OC)C(=O)C(C/C=C(\C)CC/C=C(\C)CC/C=C(\C)CC/C=C(\C)CC/C=C(\C)CC/C=C(\C)CC/C=C(\C)CCC=C(C)C)=C(C)C1=O` [UQ8], the “UQ8/MsrQ ^b , ^c” value on MsrQ [1] stood at 0.45 ± 0.06 mol UQ8 per mol MsrQ.

On to `Cc1cc2nc3c(=O)[nH]c(=O)nc-3n(C[C@H](O)[C@H](O)[C@H](O)COP(=O)(O)O)c2cc1C` [FMN], for which, on MsrQ [2], the “FMN concentration in 1 μM MsrQ” value is 0.90 µM.

`CC(C)=CCC/C(C)=C/CC/C(C)=C/CC/C(C)=C/CC/C(C)=C/CC/C(C)=C/CC/C(C)=C/CC/C(C)=C/CC1=C(C)C(=O)c2ccccc2C1=O` [MK8]: the “MK8/MsrQ ^b , ^d” value at MsrQ [3] came out at 0.090 ± 0.020 mol MK8 per mol MsrQ.
